# Counter-ions that a name gives are not always drawn. Residues, ends and D or L forms follow the SMILES beside them. *: point of attachment. Cbz = O=C(OCc1ccccc1)*
# How the values were obtained:
# [1] = cited from earlier work; for ability to penetrate the blood-brain barrier: positive controls of PAMPA
# [2] = test system: proteasome activity; assay: Proteasome activity in mouse tissue lysates after intraperitoneal injection; details: in vivo
# [3] = target: proteasome (chymotrypsin-like) activity (Mus musculus, UniProt O55234); assay: Proteasome peptidase activity in mouse brain lysates with inhibitor; assay type: biochemical; details: brains of 3-month-old mice, replicate samples incubated with inhibitor
# In short: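 Mouse brain tissue lysed mechanically in reaction buffer, with buffer volume scaled to tissue weight; the supernatant was assayed. ATP-stimulated activity used 50 mM tris-HCl pH 7.8 with 1 mM MgCl2, 0.5 mM ATP and 1 mM DTT. ATP-independent activity used 50 mM tris-HCl pH 8.0 with 1 mM MgCl2 and 1 mM DTT. Proteasome inhibitor (1 μM) was added 5 min before starting with 50 μM Suc-LLVY-AMC.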
Compound,ability to penetrate the blood-brain barrier [1],other results
"NCCc1ccc(O)c(O)c1 [Dopamine, Dopamine hydrobromide]",–,ability to cross the blood-brain barrier ([1]; negative control of PAMPA): unable to efficiently cross the blood-brain barrier
"CC(C)C[C@@H](C=O)NC(=O)[C@H](CC(C)C)NC(=O)[C@H](CC(C)C)NC(=O)OCc1ccccc1 [MG132, N-carbobenzyloxy-L-leucyl-L-leucyl-L-leucinal] (Cbz-Leu-Leu-Leu-aldehyde)",–,"effect of inhibitor on the TAT1-8,9TOD-induced increase of proteasome activity [2]: could be blocked"
CC(C)C[C@H](NC(=O)[C@H](Cc1ccccc1)NC(=O)c1cnccn1)B(O)O [bortezomib],–,effect of inhibitor on increased proteasome activity of NSE-PSMB5 mouse brains [3]: blocked
"CC(C)NCC(O)COc1cccc2ccccc12 (stereo not drawn) [propranolol, Propranolol hydrochloride]",known for their ability to penetrate the blood-brain barrier,–
"Tat^47–57: HIV-1 Tat-derived peptide, synthesized in-house, positive control of PAMPA",known for their ability to penetrate the blood-brain barrier,–
dermorphin,known for their ability to penetrate the blood-brain barrier,–

# Reference: article PMC9177073 (Science Advances, 2022)
